Data: ChEMBL document CHEMBL2390875, “Synthesis and pharmacological investigation of new N-hydroxyalkyl-2-aminophenothiazines exhibiting marked MDR inhibitory effect” (Bioorg Med Chem, 2013)
The source made the active and inactive calls. No cut-off for these calls is given here.

system: Hepatocyte; assay: Cytotoxicity against Wistar rat primary hepatocytes assessed as change in cell viability at 10 uM after 3 hrs by MTT assay; assay type: cell-based
How it was run: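 Primary hepatocytes from male Wistar rats (200-250 g), cultured as a monolayer, exposed 3 h to compound or vehicle (control), washed, then incubated with 1 mg/mL MTT for 2 h. Cells lysed in DMSO and absorbance read at 570 nm. Viability expressed as % of control.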

| SMILES | Activity |
| --- | --- |
| COc1ccc(-n2nnc(CCC(O)CN3c4ccccc4Sc4ccc(NCCN5CCOCC5)cc43)n2)cc1 (stereo not drawn) | Non-toxic |
| COc1ccc(-n2nnc(CCC(O)CN3c4ccccc4[S+]([O-])c4ccc(N5CCOCC5)cc43)n2)cc1 (stereo not drawn) | Non-toxic |
| COc1ccc(-n2nnc(CCC(O)CN3c4ccccc4S(=O)(=O)c4ccc(N5CCOCC5)cc43)n2)cc1 (stereo not drawn) | Non-toxic |
| CCN(CC)c1ccc2c(c1)N(CC(O)CCc1nnn(-c3ccc(OC)cc3)n1)c1ccccc1S2 (racemic) | Non-toxic |
| COc1ccc(-n2nnc(CCC(O)CN3c4ccccc4Sc4ccc(N5CCOCC5)cc43)n2)cc1 (racemic) [listing 1 of 2 here] | Non-toxic |

system: Hepatocyte; assay: Inhibition of p-gp in Wistar rat primary hepatocytes assessed as inhibition of rhodamine 123 efflux at 10 uM after 3 hrs; assay type: cell-based
How it was run: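 Collagenase-perfused male Wistar rat hepatocytes plated on collagen and cultured 4 days in supplemented Williams Medium E. Cells preloaded 30 min with 5 µM RH123, then exposed 3 h to compound or 0.1% DMSO vehicle. Cells washed with ice-cold HBSS and lysed in 0.5% Triton X100. Intracellular RH123 read by fluorescence at 519/538 nm. Mean ± SD from three isolations, four wells per condition, Student's t-test.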

| SMILES | inhibition |
| --- | --- |
| COc1ccc(-n2nnc(CCC(O)CN3c4ccccc4[S+]([O-])c4ccc(N5CCOCC5)cc43)n2)cc1 (stereo not drawn) | Active |
| COc1ccc(-n2nnc(CCC(O)CN3c4ccccc4S(=O)(=O)c4ccc(N5CCOCC5)cc43)n2)cc1 (stereo not drawn) | Active |
| COc1ccc(-n2nnc(/C=C\C=C\N3c4ccccc4Sc4ccc(Cl)cc43)n2)cc1 | Active |
| COc1ccc(-n2nnc(CCC(O)CN3c4ccccc4Sc4ccc(C(F)(F)F)cc43)n2)cc1 (stereo not drawn) | Active |
| COc1ccc(-n2nnc(CCC(O)CN3c4ccccc4Sc4ccc(NC(C)=O)cc43)n2)cc1 (stereo not drawn) | Active |
| COc1ccc(-n2nnc(CCC(O)CN3c4ccccc4Sc4ccccc43)n2)cc1 (stereo not drawn) | Active |
| CCN(CC)c1ccc2c(c1)N(CC(O)CCc1nnn(-c3ccc(OC)cc3)n1)c1ccccc1S2 (racemic) | Active |
| COc1ccc(-n2nnc(CCC(O)CN3c4ccccc4Sc4ccc(N5CCN(C)CC5)cc43)n2)cc1 (racemic) | Active |
| COc1ccc(-n2nnc(CCC(O)CN3c4ccccc4Sc4ccc(N5CCOCC5)cc43)n2)cc1 (racemic) [listing 2 of 2 here] | Active |
| COc1ccc(-n2nnc(CCC(O)CN3c4ccccc4Sc4ccc(N5CCN(C)CC5)cc43)n2)cc1 (single isomer, unassigned; (+)) | Active |
| COc1ccc(-n2nnc(CCC(O)CN3c4ccccc4Sc4ccc(N5CCN(C)CC5)cc43)n2)cc1 (single isomer, unassigned; (-)) | Active |
| COc1ccc(-n2nnc(CCC(O)CN3c4ccccc4Sc4ccc(N5CCOCC5)cc43)n2)cc1 (single isomer, unassigned; (-)) | Active |
| COc1ccc(-n2nnc(CCC(O)CN3c4ccccc4Sc4ccc(N5CCOCC5)cc43)n2)cc1 (stereo in doubt; (+)-3h) | Active |
